Source: article PMC2099187 (The Journal of Cell Biology, 2007)
“Also recorded” adds a separate entry of the source. Where a SMILES comes first, the peptide text is derived from it.

Tests used:
[1] = target: T1, recombinant human (rh) ECE-1 (Homo sapiens, UniProt P42892); assay: Peptide degradation by rhECE-1; type: biochemical; conditions: for Degradation of peptide by 83 nM rhECE-1 at pH 5.5 or 7.4: 50 mM MES-KOH pH 5.5 or 50 mM Tris-HCl pH 7.4, up to 480 min
T1 sequence (P42892 1-770): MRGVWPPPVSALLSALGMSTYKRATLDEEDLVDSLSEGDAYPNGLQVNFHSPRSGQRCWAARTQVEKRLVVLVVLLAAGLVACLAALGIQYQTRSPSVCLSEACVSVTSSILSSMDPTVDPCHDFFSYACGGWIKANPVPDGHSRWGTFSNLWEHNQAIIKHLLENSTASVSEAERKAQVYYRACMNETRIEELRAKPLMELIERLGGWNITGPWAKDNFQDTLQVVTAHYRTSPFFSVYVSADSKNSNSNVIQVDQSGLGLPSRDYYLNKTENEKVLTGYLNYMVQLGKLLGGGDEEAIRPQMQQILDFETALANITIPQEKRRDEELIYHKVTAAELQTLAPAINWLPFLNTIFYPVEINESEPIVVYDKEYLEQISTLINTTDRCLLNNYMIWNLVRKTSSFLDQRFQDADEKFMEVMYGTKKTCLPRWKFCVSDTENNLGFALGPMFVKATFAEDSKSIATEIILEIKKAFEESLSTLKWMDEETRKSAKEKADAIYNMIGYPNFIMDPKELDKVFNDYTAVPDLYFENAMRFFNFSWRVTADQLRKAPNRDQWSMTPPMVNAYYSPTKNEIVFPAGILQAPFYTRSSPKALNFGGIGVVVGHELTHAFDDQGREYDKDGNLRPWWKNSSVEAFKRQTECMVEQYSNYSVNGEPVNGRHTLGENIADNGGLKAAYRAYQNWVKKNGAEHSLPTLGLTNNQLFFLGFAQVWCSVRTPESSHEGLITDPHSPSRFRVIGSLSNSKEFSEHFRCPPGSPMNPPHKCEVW
Summary of the method: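 Where used, the ECE-1 inhibitor (100 μM) was preincubated with enzyme on ice for 30 min at matching pH before substrate was added. Products were resolved by reversed-phase HPLC and identified by MALDI TOF/TOF mass spectrometry.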

HEK-CLR-RAMP1 cells [2] = assay: Endocytosis and degradation of internalized 125I-His8-CGRP; type: cell-based, human; conditions: 30 min after internalization; SM-19712 10 μM, bafilomycin A1 0.15 or 1 μM
HEK cells = assay: BK-induced Ca2+ signaling, desensitization and resensitization; type: cell-based, human; conditions: SM-19712 10 μM; for Effect on response to a single BK challenge ([Ca2+]i): BK 100 nM, thiorphan 1 μM, phosphoramidon 1 μM
Summary of the method: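 HEK cells with native B2R were loaded with Fura-2AM and [Ca2+]i read at 37°C, on coverslips or in suspension. Cells were preincubated with BK 100 nM or vehicle (10 min, 37°C), washed, recovered 0–120 min, then rechallenged with BK 100 nM. SM-19712 10 μM, bafilomycin A1 0.15 or 1 μM, or DMSO was preincubated 20–60 min and kept in buffers throughout.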

[3] = test system: HEK-CLR-RAMP1+βARR2-GFP cells; assay: Trafficking and colocalization of β-arrestin2-GFP and CLR/RAMP1; type: cell-based, human; conditions: recovery up to 4 h in CGRP-free medium
Summary of the method: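 HEK-CLR-RAMP1 cells transiently transfected with β-arrestin2-GFP had surface CLR (HA11) and RAMP1 (Myc) labelled. Cells were given CGRP (2 min to 1 h), washed, and recovered in CGRP-free medium for 1–4 h. SM-19712 10 μM, bafilomycin A1 0.15 or 1 μM, or DMSO was preincubated 20–60 min and kept throughout. After PFA fixation and confocal imaging, β-arrestin2/CLR endosomal colocalization coefficient was measured at 4 h recovery.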

CLR/RAMP1 = CLR/RAMP1 (Rattus norvegicus, UniProt Q63118+Q9JJ74); assay: pH dependency of 125I-CGRP binding to CLR/RAMP1 membranes; conditions: pH 5.5, relative to pH 7.5 (100%)
HEK-CLR-RAMP1 cells [4] = assay: CGRP-induced Ca2+ signaling, desensitization and resensitization; type: cell-based, human
Summary of the method: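 HEK-CLR-RAMP1 cells were loaded with Fura-2AM; [Ca2+]i read at 37°C. Single challenge used CGRP 30 nM. For desensitization/resensitization: CGRP 100 nM or vehicle (1 h, 37°C), wash, 0–6 h recovery, CGRP 30 nM rechallenge. Variants: SM-19712 10 μM (20–60 min preincubation, kept throughout); ECE-1 or non-targeting siRNA pools, 72 h; transient ECE-1a-d-GFP. Response given as % of vehicle-treated cells, n ≥ 3.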

[5] = test system: HEK-CLR-RAMP1 cells expressing ECE-1c-HSV; assay: Cell surface ECE-1c-HSV by flow cytometry; type: cell-based, human; conditions: CGRP 100 nM, 30 min, 37°C
Summary of the method: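 HEK-CLR-RAMP1 cells transiently expressing ECE-1c-HSV were bound with goat anti-HSV (1 h, 4°C), washed, and exposed to CGRP 100 nM or vehicle (30 min, 37°C). They were then stained with FITC anti-goat (1:200, 1 h, 4°C) and analysed by flow cytometry. Secondary-only background was subtracted; surface signal was expressed relative to 4°C cells (100%).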

SK-N-MC cells = assay: CGRP-induced Ca2+ signaling, desensitization and resensitization; type: cell-based, human; conditions: challenge 100 nM
Summary of the method: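 SK-N-MC cells (endogenous CLR/RAMP1) were loaded with Fura-2AM for [Ca2+]i at 37°C. Single challenge used CGRP 100 nM. Desensitization: CGRP 100 nM or vehicle (1 h, 37°C), wash, CGRP-free recovery (4 h for resensitization), then CGRP 100 nM rechallenge. SM-19712 10 μM or DMSO was preincubated 20–60 min and kept throughout. Response was expressed as % of vehicle-treated cells.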

rhECE-1 = assay: rhECE-1; conditions: human, 37°C, up to 720 min
HEK-AT1AR cells = assay: Resensitization of ATII-induced Ca2+ signaling; type: cell-based, human; conditions: ATII 100 nM 1 h 37°C, wash, 2 h recovery, challenge 100 nM; unpublished data; mean ± SE
Summary of the method: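 HEK-AT1AR cells were exposed to ATII (100 nM) or vehicle for 1 h at 37°C, washed, and allowed to recover in agonist-free medium at 37°C. They were then rechallenged with ATII (100 nM) while [Ca2+]i was measured. The [Ca2+]i change is expressed as % of the vehicle-pretreated response. Inhibitor (10 μM) or DMSO was preincubated 20–60 min and kept in buffers throughout. Mean ± SE, n ≥ 3.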

[6] = peptide 250 μM, rhECE-1 83 nM, 37°C, HPLC

CLR/RAMP1, sequence (Q63118 24-464): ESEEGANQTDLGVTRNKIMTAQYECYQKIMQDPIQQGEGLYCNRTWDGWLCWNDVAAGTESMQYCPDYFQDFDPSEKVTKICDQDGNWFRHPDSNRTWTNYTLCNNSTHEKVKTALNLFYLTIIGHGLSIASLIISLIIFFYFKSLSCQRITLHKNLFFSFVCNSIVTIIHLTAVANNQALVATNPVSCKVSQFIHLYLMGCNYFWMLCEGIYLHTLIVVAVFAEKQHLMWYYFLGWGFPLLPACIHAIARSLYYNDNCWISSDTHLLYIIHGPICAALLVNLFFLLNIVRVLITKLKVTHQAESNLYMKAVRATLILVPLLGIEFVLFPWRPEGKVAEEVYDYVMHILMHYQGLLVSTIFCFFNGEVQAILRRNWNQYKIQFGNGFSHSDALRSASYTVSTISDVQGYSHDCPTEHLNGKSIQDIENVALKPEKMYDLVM
CLR/RAMP1, sequence (Q9JJ74 27-148): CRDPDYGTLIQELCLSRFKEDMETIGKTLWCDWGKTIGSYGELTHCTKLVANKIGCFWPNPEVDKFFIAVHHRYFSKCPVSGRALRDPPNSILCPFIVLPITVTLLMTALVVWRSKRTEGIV

NC(N)=NCCC[C@H](NC(=O)[C@H](Cc1ccccc1)NC(=O)[C@@H]1CCCN1C(=O)[C@H](CO)NC(=O)[C@H](Cc1ccccc1)NC(=O)CNC(=O)[C@@H]1CCCN1C(=O)[C@@H]1CCCN1C(=O)[C@@H](N)CCCN=C(N)N)C(=O)O [BK, bradykinin] (H-RPPGFSPFR-OH)
Degradation of peptide by 83 nM rhECE-1 at pH 5.5 or 7.4 [1, 6]: degraded BK at pH 5.5 and 7.4 | pH dependence of the rate of degradation by rhECE-1 ([1]; rhECE-1 83 nM, pH 5.5 versus pH 7.4, 37°C, HPLC): faster at pH 5.5

CO/C1=C\C(C)=C\[C@@H](C)[C@@H](O)[C@@H](C)C/C(C)=C/C=C/[C@H](OC)[C@@H]([C@@H](C)[C@@H](O)[C@H](C)[C@@]2(O)C[C@@H](O)[C@H](C)[C@@H](C(C)C)O2)OC1=O [bafilomycin A1]
Effect on degradation of internalized 125I-His8-CGRP (HEK-CLR-RAMP1 cells [2]): prevented degradation | Effect on desensitization of BK-induced Ca2+ signaling (HEK cells; bafilomycin A1 0.15 or 1 μM): had no effect | Effect on resensitization of BK-induced Ca2+ signaling (HEK cells; bafilomycin A1 0.15 or 1 μM, 0–120 min recovery): had no effect | Effect on localization of CLR (RAMP1) and β-arrestin2 during recovery [3]: caused retention of CLR, RAMP1, and β-arrestin2 in endosomes for up to 4 h recovery

CC(C)C[C@H](NP(=O)(O)O[C@@H]1O[C@@H](C)[C@H](O)[C@@H](O)[C@H]1O)C(=O)N[C@@H](Cc1c[nH]c2ccccc12)C(=O)O [phosphoramidon]
Effect on response to a single BK challenge ([Ca2+]i) (HEK cells): did not affect responses to a single BK challenge

O=C(O)CNC(=O)C(CS)Cc1ccccc1 (centres unmarked) [thiorphan]
Effect on response to a single BK challenge ([Ca2+]i) (HEK cells): did not affect responses to a single BK challenge

Calcitonin gene-related peptide [CGRP]
Peptide bound to CLR/RAMP1 at endosomal pH 5.5 (CLR/RAMP1): ~20% | Bonds hydrolysed by rhECE-1 (major products separated by HPLC) ([1]; pH 5.5, products CGRP[15–26], CGRP[27–37], CGRP[1–24], CGRP[1–26]): Gly^14-Leu^15, Lys^24-Asp^25, and Asn^26-Phe^27 | Degradation of peptide by rhECE-1 at endosomal pH 5.5 ([1]; peptide 250 μM, rhECE-1 83 or 415 nM, 37°C, 50 mM MES-KOH pH 5.5, 0–720 min, reversed-phase HPLC): degraded CGRP in a concentration-dependent manner | Degradation of peptide by rhECE-1 at extracellular fluid pH 7.4 ([1]; peptide 250 μM, rhECE-1, 37°C, 50 mM Tris-HCl pH 7.4, reversed-phase HPLC): minimal | Desensitization of CGRP-induced Ca2+ signals by preincubation with agonist (HEK-CLR-RAMP1 cells [4]; CGRP 100 nM 1 h 37°C, 0 h recovery, challenge 30 nM): complete desensitization | Resensitization of responses to CGRP in cells with active ECE-1 (HEK-CLR-RAMP1 cells [4]; CGRP 100 nM 1 h, wash, 0–6 h recovery, challenge 30 nM): fully resensitized at 4–6 h recovery | Resensitization of CGRP-induced Ca2+ signaling, HEK cells expressing CLR/RAMP1 alone (control) (HEK-CLR-RAMP1 cells [4]; after 2 h recovery, mean ± SE): 33 ± 2% | Resensitization of CGRP-induced Ca2+ signaling, cells overexpressing ECE-1c (HEK-CLR-RAMP1 cells [4]; at 2 h recovery, mean ± SE): 75 ± 5% | Effect on constitutive endocytosis of ECE-1c-HSV (cell surface ECE-1c) [5]: did not affect this endocytosis | Desensitization of responses to CGRP by preincubation with agonist (SK-N-MC cells; CGRP 100 nM 1 h 37°C): completely desensitized | Resensitization of responses to CGRP (SK-N-MC cells; after 4 h recovery, mean ± SE): 54 ± 5%

SCNTATCVTHRLAGLLSRSGGVVKDNFVPTNVGSEAF-NH2
cleaved bond (rhECE-1): Gly14-Leu15, major; also recorded: Lys24-Asp25, major; also recorded: Asn26-Phe27, major

angiotensin (AT) I (DRVYIHPFHL; Angiotensin-1; UniProt P01019 25-34, looked up) [ATI]
Degradation of peptide by 83 nM rhECE-1 at pH 5.5 or 7.4 [1, 6]: degraded ATI under the same conditions

angiotensin II (DRVYIHPF; Angiotensin-2; UniProt P01019 25-32, looked up) [ATII]
Degradation of peptide by 83 nM rhECE-1 at pH 5.5 or 7.4 [1, 6]: no detectable degradation at up to 480 min

angiotensin II [ATII]
Resensitization of ATII-induced Ca2+ signaling at 2 h (HEK-AT1AR cells): 96 ± 3%
